Experimental findings from PMC3483416 (Archives of biochemistry and biophysics, 2012) are described below.

Like-named read-outs stand apart in the source and are kept apart here. No end group written: not given here.

Assay [1] deals with full-length human BclXL (Homo sapiens, UniProt Q07817). In words: ITC: binding of Bid_BH3 peptide to full-length BclXL at varying pH. The settings on record: for TΔS / ΔH / ΔG: 25 °C, ± SD, n at least 3; for TΔS: TΔS=ΔH-ΔG; for ΔG: ΔG=RTlnKd. The method, boiled down: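 20-mer BH3 peptide (human Bid residues 81–100, gravimetric concentration) at 0.5–1 mM, titrated in 25 × 10 μl injections into 50 μM full-length human BclXL at 25 °C. Buffers 50 mM acetate pH 4, phosphate pH 6, Tris pH 8 or CAPS pH 10, each with 100 mM NaCl, 1 mM EDTA and 5 mM β-mercaptoethanol. Dilution heats subtracted. Kd and ΔH from a one-site fit; TΔS = ΔH − ΔG. Proton coupling assessed from buffer ionization-enthalpy dependence. ≥3 repeats.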

The target in assay [2] is T1, Full-length human BclXL (residues 1-233) (human, UniProt Q07817-1 1-233). In words: ITC. Background: In ITC the heat of successive injections is recorded.
Assay [3] addresses T1, Full-length human BclXL (residues 1-233). In words: ITC. The source holds these as a separate data set.
Assay [4] has the same target. In words: ITC. The source holds these as a separate data set.
For assay [5] the target is unchanged. In words: ITC. The source holds these as a separate data set.

In general, Kd refers to a measure of binding affinity in units of concentration. Read a low Kd as a tighter complex.

full-length human BclXL, sequence (Q07817 whole entry, the tested form may be a part): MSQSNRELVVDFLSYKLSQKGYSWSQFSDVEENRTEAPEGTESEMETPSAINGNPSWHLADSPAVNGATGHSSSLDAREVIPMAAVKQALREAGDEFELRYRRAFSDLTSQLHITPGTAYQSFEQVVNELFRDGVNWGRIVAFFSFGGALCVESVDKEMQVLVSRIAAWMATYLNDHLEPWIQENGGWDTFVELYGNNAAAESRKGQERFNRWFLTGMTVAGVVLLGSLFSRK
T1 sequence (Q07817 whole entry, the tested form may be a part): as above

On to DIIRNIARHLAQVGDSMDRS [Bid_BH3 peptide], for which the TΔS in assay [1] (pH 4, acetate) was -9 ± 0.13 kJ/mol; in assay [1] (pH 6, phosphate), -22.9 ± 0.628 kJ/mol; in assay [1] (pH 8, Tris), -48.45 ± 1.21 kJ/mol; in assay [1] (pH 10, CAPS) it was -42.38 ± 1.3 kJ/mol. For the same molecule, the ΔH in assay [1] (pH 4, acetate) is -38 ± 0.837 kJ/mol; in assay [1] (pH 6, phosphate), -57.15 ± 1.34 kJ/mol; in assay [1] (pH 8, Tris), -76.94 ± 2.22 kJ/mol; in assay [1] (pH 10, CAPS) it was -69.2 ± 1.97 kJ/mol. The ΔG in assay [1] (pH 4, acetate) is -29 ± 0.33 kJ/mol; in assay [1] (pH 6, phosphate) it was -34.2 ± 0.38 kJ/mol; in assay [1] (pH 8, Tris), -28.5 ± 0.17 kJ/mol; in assay [1] (pH 10, CAPS) it was -26.8 ± 0.084 kJ/mol. Besides, the “optimum pH of ligand binding” value in assay [1] (pH 4-10) is “optimally occurs at pH 6”.

B1: Bid_BH3 peptide (20-mer spanning residues 81-100, the BH3 domain within human Bid) (peptide)
peptide: DIIRNIARHLAQVGDSMDRS
As to B1, the dissociation constant Kd came to 10.4 µM in assay [2], 20.5 µM in assay [3], 1.03 µM in assay [4] and 8.3 µM in assay [5]. Also, the dH was -76.9 kJ/mol in assay [2], -69.2 kJ/mol in assay [3], -57.2 kJ/mol in assay [4] and -38 kJ/mol in assay [5].
